Data from ChEMBL document CHEMBL2062453, “Lead optimization through VLAK protocol: new annelated pyrrolo-pyrimidine derivatives as antitumor agents” (2012).

Legend:
Type in all cases: functional
[1] = tested on: NCI-H226; assay: Cytotoxicity against human NCI-H226 cells assessed as cell growth at 10 uM after 48 hrs by SRB assay relative to control; conditions: NCI-H226, 48 h, read-out: Activity
[2] = tested on: HOP-62; assay: Cytotoxicity against human HOP62 cells assessed as cell growth at 10 uM after 48 hrs by SRB assay relative to control; conditions: HOP-62, 48 h, read-out: Activity
Procedure, shortened: (§1)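 NCI primary screen of about 60 human tumour lines. Cells inoculated and preincubated, then a single test concentration added and cultures incubated 48 h. Result given as percent growth (G%) of treated versus untreated control cells.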

[3] = tested on: HCC 2998; assay: Cytotoxicity against human HCC2998 cells assessed as cell growth at 10 uM after 48 hrs by SRB assay relative to control; conditions: HCC 2998, 48 h, read-out: Activity; procedure, shortened: as §1
[4] = tested on: SK-MEL-28; assay: Cytotoxicity against human SK-MEL-28 cells assessed as cell growth at 10 uM after 48 hrs by SRB assay relative to control; conditions: SK-MEL-28, 48 h, read-out: Activity
[5] = tested on: SF-268; assay: Cytotoxicity against human SF268 cells assessed as cell growth at 10 uM after 48 hrs by SRB assay relative to control; conditions: SF-268, 48 h, read-out: Activity
[6] = tested on: NCI-H23; assay: Cytotoxicity against human NCI-H23 cells assessed as cell growth at 10 uM after 48 hrs by SRB assay relative to control; conditions: NCI-H23, 48 h, read-out: Activity
[7] = tested on: NCI-H522; assay: Cytotoxicity against human NCI-H522 cells assessed as cell growth at 10 uM after 48 hrs by SRB assay relative to control; conditions: NCI-H522, 48 h, read-out: Activity
[8] = tested on: A498; assay: Cytotoxicity against human A498 cells assessed as cell growth at 10 uM after 48 hrs by SRB assay relative to control; conditions: A498, 48 h, read-out: Activity; procedure, shortened: as §1
[9] = tested on: HOP-92; assay: Cytotoxicity against human HOP92 cells assessed as cell growth at 10 uM after 48 hrs by SRB assay relative to control; conditions: HOP-92, 48 h, read-out: Activity; procedure, shortened: as §1
[10] = tested on: RXF 393; assay: Cytotoxicity against human RXF393 cells assessed as cell growth at 10 uM after 48 hrs by SRB assay relative to control; conditions: RXF 393, 48 h, read-out: Activity
[11] = tested on: RPMI-8226; assay: Cytotoxicity against human RPMI8226 cells assessed as cell growth at 10 uM after 48 hrs by SRB assay relative to control; conditions: RPMI-8226, 48 h, read-out: Activity
[12] = tested on: SF-539; assay: Cytotoxicity against human SF539 cells assessed as cell growth at 10 uM after 48 hrs by SRB assay relative to control; conditions: SF-539, 48 h, read-out: Activity
[13] = tested on: OVCAR-4; assay: Cytotoxicity against human OVCAR4 cells assessed as cell growth at 10 uM after 48 hrs by SRB assay relative to control; conditions: OVCAR-4, 48 h, read-out: Activity
[14] = tested on: HCT-15; assay: Cytotoxicity against human HCT15 cells assessed as cell growth at 10 uM after 48 hrs by SRB assay relative to control; conditions: HCT-15, 48 h, read-out: Activity; procedure, shortened: as §1
[15] = tested on: SK-OV-3; assay: Cytotoxicity against human SKOV3 cells assessed as cell growth at 10 uM after 48 hrs by SRB assay relative to control; conditions: SK-OV-3, 48 h, read-out: Activity
[16] = tested on: HT-29; assay: Cytotoxicity against human HT-29 cells assessed as cell growth at 10 uM after 48 hrs by SRB assay relative to control; conditions: HT-29, 48 h, read-out: Activity; procedure, shortened: as §1
[17] = tested on: OVCAR-3; assay: Cytotoxicity against human OVCAR3 cells assessed as cell growth at 10 uM after 48 hrs by SRB assay relative to control; conditions: OVCAR-3, 48 h, read-out: Activity
[18] = tested on: TK-10; assay: Cytotoxicity against human TK10 cells assessed as cell growth at 10 uM after 48 hrs by SRB assay relative to control; conditions: TK-10, 48 h, read-out: Activity
Procedure, shortened: (§2)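 NCI single-dose primary screen across about 60 human tumour lines. Each line was inoculated and preincubated on microtiter plates, then exposed to one concentration of agent for 48 h. Growth is reported as percent growth (G%) of treated cells versus untreated control cells.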

[19] = tested on: PC-3; assay: Cytotoxicity against human PC3 cells assessed as cell growth at 10 uM after 48 hrs by SRB assay relative to control; conditions: PC-3, 48 h, read-out: Activity
[20] = tested on: 786-0; assay: Cytotoxicity against human 786-0 cells assessed as cell growth at 10 uM after 48 hrs by SRB assay relative to control; conditions: 786-0, 48 h, read-out: Activity; procedure, shortened: as §1
[21] = tested on: IGROV-1; assay: Cytotoxicity against human IGROV1 cells assessed as cell growth at 10 uM after 48 hrs by SRB assay relative to control; conditions: IGROV-1, 48 h, read-out: Activity; procedure, shortened: as §1
[22] = tested on: K562; assay: Cytotoxicity against human K562 cells assessed as cell growth at 10 uM after 48 hrs by SRB assay relative to control; conditions: K562, 48 h, read-out: Activity; procedure, shortened: as §1
[23] = tested on: COLO 205; assay: Cytotoxicity against human COLO205 cells assessed as cell growth at 10 uM after 48 hrs by SRB assay relative to control; conditions: COLO 205, 48 h, read-out: Activity; procedure, shortened: as §1
[24] = tested on: UO-31; assay: Cytotoxicity against human UO31 cells assessed as cell growth at 10 uM after 48 hrs by SRB assay relative to control; conditions: UO-31, 48 h, read-out: Activity; procedure, shortened: as §2
[25] = tested on: NCI/ADR-RES; assay: Cytotoxicity against human NCI/ADR-RES cells assessed as cell growth at 10 uM after 48 hrs by SRB assay relative to control; conditions: read-out: Activity
[26] = tested on: SR; assay: Cytotoxicity against human SR cells assessed as cell growth at 10 uM after 48 hrs by SRB assay relative to control; conditions: read-out: Activity; procedure, shortened: as §2
[27] = tested on: Malme-3M; assay: Cytotoxicity against human MALME-3M cells assessed as cell growth at 10 uM after 48 hrs by SRB assay relative to control; conditions: read-out: Activity; procedure, shortened: as §1
[28] = tested on: KM12; assay: Cytotoxicity against human KM12 cells after 48 hrs by SRB assay; conditions: KM12, 48 h; for TGI: read-out: pTGI (converted)
Procedure, shortened: (§3)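 NCI 60-cell five-dose screen. Cells grown in RPMI 1640 with 5% FBS and 2 mM glutamine, plated at 5000–40,000 cells/well, and preincubated 24 h at 37 °C in 5% CO2. Time-zero plates fixed with TCA. Five serial dilutions of DMSO stock added, then 48 h exposure. TCA fixation, 0.4% SRB staining, absorbance read at 515 nm. GI50 from [(Ti−Tz)/(C−Tz)]×100 = 50.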

[29] = tested on: CCRF-CEM; assay: Cytotoxicity against human CCRF-CEM cells after 48 hrs by SRB assay; conditions: for TGI: read-out: pTGI (converted); procedure, shortened: as §3

Row | SMILES | growth at 10 µM [1] | growth at 10 µM [2] | growth at 10 µM [3] | growth at 10 µM [4] | growth at 10 µM [5] | growth at 10 µM [6] | growth at 10 µM [7] | growth at 10 µM [8] | growth at 10 µM [10] | growth at 10 µM [11] | growth at 10 µM [12] | growth at 10 µM [13] | growth at 10 µM [14] | growth at 10 µM [15] | growth at 10 µM [16] | growth at 10 µM [17] | growth at 10 µM [18] | growth at 10 µM [20] | growth at 10 µM [21] | growth at 10 µM [22] | other results
1 | COC(=O)C(Cc1cnc[nH]1)NC(=O)CCCn1c(C)c(C)c2c1N=C(SC)N1CC(=O)N=C21 (stereo not drawn) | 111% | 103% | 103% | 113% | 106% | 109% | 90% | 101% | 112% | 100% | 91% | 90% | 105% | 125% | 96% | 121% | 111% | 104% | 95% | 97% | growth at 10 µM [9]: 92%; growth at 10 µM [19]: 88%; growth at 10 µM [23]: 118%; growth at 10 µM [24]: 96%; growth at 10 µM [25]: 110%; growth at 10 µM [26]: 118%; growth at 10 µM [27]: 108%
2 | CSC1=Nc2c(c(C)c(C)n2CCCC(=O)NCCc2cnc[nH]2)C2=NC(=O)CN12 | 106% | 109% | 118% | 113% | 130% | 103% | 83% | 107% | 116% | 87% | 97% | 93% | 109% | 127% | 95% | 165% | 139% | 110% | 94% | 100% | growth at 10 µM [9]: 91%; growth at 10 µM [19]: 100%; growth at 10 µM [23]: 132%; growth at 10 µM [24]: 85%; growth at 10 µM [25]: 110%; growth at 10 µM [26]: 126%; growth at 10 µM [27]: 109%
3 | CSC1=Nc2c(c(C)c(-c3ccccc3)n2CCCCl)C2=NC(=O)CN12 | 79% | 64% | 72% | 56% | 77% | 78% | 56% | 47% | 95% | 51% | 62% | 76% | 65% | 88% | 23% | 85% | 105% | 78% | 48% | 19% | growth at 10 µM [9]: 65%; GI50 [28]: 4.17 µM; LC50 [28]: 81.3 µM; TGI [28]: 18.6 µM; growth at 10 µM [19]: 69%; growth at 10 µM [23]: 79%; GI50 [29]: 5.13 µM; LC50 [29]: > 100 µM; TGI [29]: > 100 µM; growth at 10 µM [24]: 57%; growth at 10 µM [25]: 58%; growth at 10 µM [26]: 13%; growth at 10 µM [27]: 83%
4 | CSC1=Nc2c(c(C)c(-c3ccccc3)n2CCCN2CCCCC2)C2=NC(=O)CC(C)N12 (stereo not drawn) | 69% | 82% | 61% | 43% | 66% | 63% | 36% | 81% | 56% | -51% | 79% | 44% | 81% | 27% | 21% | 24% | 49% | 80% | 23% | 12% | GI50 [28]: 3.16 µM; LC50 [28]: 33.9 µM; TGI [28]: 11 µM; growth at 10 µM [23]: -87%; GI50 [29]: 2.69 µM; LC50 [29]: > 100 µM; TGI [29]: 12 µM; growth at 10 µM [24]: 57%; growth at 10 µM [25]: 82%; growth at 10 µM [26]: 2%; growth at 10 µM [27]: 57%
